In ChEMBL document CHEMBL1156157, “1,7-Disubstituted oxyindoles are potent and selective EP(3) receptor antagonists” (Bioorg Med Chem Lett, 2010):

Tests used:
[1] = target: T1, Prostaglandin E2 receptor EP3 subtype (Homo sapiens, UniProt P43115); assay: Displacement of [3H]PGE2 from human EP3 receptor in buffer
T1 sequence (P43115 whole entry): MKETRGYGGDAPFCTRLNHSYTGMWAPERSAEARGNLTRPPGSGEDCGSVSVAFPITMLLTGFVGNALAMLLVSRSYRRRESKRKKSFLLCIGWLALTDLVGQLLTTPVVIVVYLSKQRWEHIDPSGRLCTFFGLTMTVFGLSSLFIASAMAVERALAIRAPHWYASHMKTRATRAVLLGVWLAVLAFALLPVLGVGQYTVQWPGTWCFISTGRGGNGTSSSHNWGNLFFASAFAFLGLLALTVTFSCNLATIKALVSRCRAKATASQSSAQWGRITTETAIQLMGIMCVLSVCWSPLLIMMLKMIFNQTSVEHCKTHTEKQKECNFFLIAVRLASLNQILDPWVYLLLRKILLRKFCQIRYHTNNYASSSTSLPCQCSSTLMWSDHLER

[2] = target: T1, Prostaglandin E2 receptor EP3 subtype; assay: Displacement of [3H]PGE2 from human EP3 receptor in presence of 10% human serum
[3] = Metabolic stability in human liver microsomes assessed as parent compound remaining after 30 mins; assay type: ADME, Microsome; settings: read-out: Stability
In short: (§1)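 Compounds incubated with liver microsomes from human, rat, mouse, dog or monkey. Read-out is percent parent compound remaining at 30 min of incubation.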

[4] = Metabolic stability in rat liver microsomes assessed as parent compound remaining after 30 mins; assay type: ADME, Microsome; settings: read-out: Stability; in short: as §1
[5] = organism: Rattus norvegicus; assay: Antithrombotic activity in rat assessed as platelet aggregation; assay type: functional
In short: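 Functional EP3 antagonism measured in a rat platelet aggregation assay. Values reported as EC50 in nM.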

[6] = Metabolic stability in mouse liver microsomes assessed as parent compound remaining after 30 mins; assay type: ADME, Microsome; settings: read-out: Stability; in short: as §1

In the case of `O=C(/C=C/c1cccc2c1N(Cc1ccc3ccccc3c1)C(=O)C2)NS(=O)(=O)c1cccs1`, the IC50 [1] is reported as 23.6 nM.
In the case of `O=C(/C=C/c1cccc2c1N(Cc1ccc3ccccc3c1)C(=O)C2)NS(=O)(=O)c1cc(F)c(F)cc1F`, the IC50 [1] is reported as 0.3 nM, the IC50 [2] is reported as 10.2 nM and the remaining at 0.5 h [3] is reported as 73.9%. For the same compound, the remaining at 0.5 h [4] was 62.5% and the EC50 [5] was 1090 nM.
In the case of `O=C(/C=C/c1cccc2c1N(Cc1ccc3ccccc3c1)C(=O)C2)NS(=O)(=O)c1ccc(F)c(F)c1`, the IC50 [1] is reported as 0.4 nM, the IC50 [2] is reported as 6.9 nM and the remaining at 0.5 h [3] is reported as 65.9%. It also gave a remaining at 0.5 h [4] of 43%, a remaining at 0.5 h [6] of 13.2% and an EC50 [5] of 246 nM.
Work on `O=C(/C=C/c1cccc2c1N(Cc1ccc3ccccc3c1)C(=O)C2)NS(=O)(=O)c1ccc(Cl)c(Cl)c1` yielded an IC50 [1] of 0.5 nM, an IC50 [2] of 5.2 nM and a remaining at 0.5 h [3] of 66.5%. The remaining at 0.5 h [4] was 46% and the remaining at 0.5 h [6] was 15.7%.
`O=C(/C=C/c1cccc2c1N(Cc1ccc3ccccc3c1)C(=O)C2)NS(=O)(=O)c1cccc(Cl)c1` gave an IC50 [1] of 0.6 nM, an IC50 [2] of 8.1 nM and a remaining at 0.5 h [3] of 56.8%. It also gave a remaining at 0.5 h [4] of 29.8%, a remaining at 0.5 h [6] of 7.8% and an EC50 [5] of 405 nM.
Work on `O=C(/C=C/c1cccc2c1N(Cc1ccc(F)c(F)c1)C(=O)C2)NS(=O)(=O)c1ccc(F)c(F)c1` yielded an IC50 [1] of 0.9 nM and an IC50 [2] of 47.8 nM.
With `O=C(/C=C/c1cccc2c1N(Cc1ccc(F)c(F)c1)C(=O)C2)NS(=O)(=O)c1cccc(Cl)c1` the IC50 [1] was 0.4 nM and the IC50 [2] was 35.5 nM.
For `CC1C(=O)N(Cc2ccc(Cl)cc2Cl)c2c(/C=C/C(=O)NS(=O)(=O)c3cccc(Cl)c3)cccc21` (stereo not drawn), the IC50 [1] was 0.5 nM, the IC50 [2] was 6.8 nM and the remaining at 0.5 h [3] was 49.5%. For the same compound, the remaining at 0.5 h [4] was 23.6% and the remaining at 0.5 h [6] was 7.26%.
For `O=C(/C=C/c1cccc2c1N(Cc1ccc3ccccc3c1)C(=O)C2(CO)CO)NS(=O)(=O)c1ccc(F)c(F)c1`, the IC50 [1] was 11.6 nM and the IC50 [2] was 187 nM.
For `CC1C(=O)N(Cc2ccc3ccccc3c2)c2c(/C=C/C(=O)NS(=O)(=O)c3cccc(Cl)c3)cccc21` (stereo not drawn), the IC50 [1] was 0.4 nM, the IC50 [2] was 2.8 nM and the remaining at 0.5 h [3] was 24.8%. It also gave a remaining at 0.5 h [4] of 13.1% and a remaining at 0.5 h [6] of 5.63%.
With `CC1C(=O)N(Cc2ccc3ccccc3c2)c2c(/C=C/C(=O)NS(=O)(=O)c3ccc(Cl)c(Cl)c3)cccc21` (stereo not drawn) the IC50 [1] was 0.6 nM, the IC50 [2] was 4.1 nM and the remaining at 0.5 h [3] was 36.4%. The remaining at 0.5 h [4] was 10.3% and the remaining at 0.5 h [6] was 5.83%.
Compound `O=C(/C=C/c1cccc2c1N(Cc1ccc(Cl)cc1Cl)C(=O)C2=O)NS(=O)(=O)c1cc(Cl)c(Cl)s1` has an IC50 [1] of 6.5 nM and an IC50 [2] of 136 nM.
`CC1C(=O)N(Cc2ccc(Cl)cc2Cl)c2c(/C=C/C(=O)NS(=O)(=O)c3cc(F)c(F)cc3F)cccc21` (stereo not drawn) showed an IC50 [1] of 0.5 nM, an IC50 [2] of 4.3 nM and a remaining at 0.5 h [3] of 48.4%. For the same compound, the remaining at 0.5 h [4] was 22.4% and the remaining at 0.5 h [6] was 4.85%.
`O=C(/C=C/c1cccc2c1N(Cc1ccc3ccccc3c1)C(=O)C2(CO)CO)NS(=O)(=O)c1cc(Cl)c(Cl)s1` showed an IC50 [1] of 2.3 nM and an IC50 [2] of 243 nM.
With `CC1C(=O)N(Cc2ccc(Cl)cc2Cl)c2c(/C=C/C(=O)NS(=O)(=O)c3cccs3)cccc21` (stereo not drawn) the IC50 [1] was 2.4 nM and the IC50 [2] was 660 nM.
Work on `CC1C(=O)N(Cc2ccc(Cl)cc2Cl)c2c(/C=C/C(=O)NS(=O)(=O)c3cc(Cl)c(Cl)s3)cccc21` (stereo not drawn) yielded an IC50 [1] of 3.4 nM, an IC50 [2] of 23.9 nM and an EC50 [5] of 47 nM.
Work on `O=C(/C=C/c1cccc2c1N(Cc1ccc3ccccc3c1)C(=O)C2=O)NS(=O)(=O)c1cccs1` yielded an IC50 [1] of 13.7 nM and an IC50 [2] of 260 nM.
`O=C(/C=C/c1cccc2c1N(Cc1ccc(Cl)cc1Cl)C(=O)C2)NS(=O)(=O)c1cc(F)c(F)cc1F` showed an IC50 [1] of 0.2 nM, an IC50 [2] of 4.4 nM and a remaining at 0.5 h [3] of 61.6%. For the same compound, the remaining at 0.5 h [4] was 50.6%, the remaining at 0.5 h [6] was 70.1% and the EC50 [5] was 361 nM.
Work on `O=C(/C=C/c1cccc2c1N(Cc1ccc(Cl)cc1Cl)C(=O)C2)NS(=O)(=O)c1ccc(F)c(F)c1` yielded an IC50 [1] of 0.7 nM, an IC50 [2] of 3.3 nM and a remaining at 0.5 h [3] of 54.3%. For the same compound, the remaining at 0.5 h [4] was 23.5%, the remaining at 0.5 h [6] was 39.1% and the EC50 [5] was 137 nM.
In the case of `O=C(/C=C/c1cccc2c1N(Cc1ccc3ccccc3c1)C(=O)C2=O)NS(=O)(=O)c1cc(Cl)c(Cl)s1`, the IC50 [1] is reported as 12.3 nM and the IC50 [2] is reported as 15 nM.
`O=C(/C=C/c1cccc2c1N(Cc1ccc3ccccc3c1)C(=O)C2=O)NS(=O)(=O)c1ccc(F)cc1` showed an IC50 [1] of 1.6 nM and an IC50 [2] of 33.9 nM.
In the case of `CC1C(=O)N(Cc2ccc3ccccc3c2)c2c(/C=C/C(=O)NS(=O)(=O)c3ccc(F)c(F)c3)cccc21` (stereo not drawn), the IC50 [1] is reported as 0.6 nM and the IC50 [2] is reported as 20 nM.
